Results on eleven compounds are retold here after ChEMBL document CHEMBL1132771, “Analogues of SB-203207 as inhibitors of tRNA synthetases” (Bioorg Med Chem Lett, 2000).

In brackets after ≈: the same amount, converted by molar mass. Activity calls are given as the source filed them. The rule behind the calls is not given here. A value given as a limit tells only on which side of the number the result lay.

In experiment [1] the test system is Haemophilus influenzae. As to the kind of experiment: Compound was evaluated for the antibacterial activity against Haemophilus influenzae Q1. It is filed as functional. The procedure, abridged: (§1)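 Broth microdilution MIC. Compounds in DMSO, diluted 1:10 in water to a 256 µg mL-1 stock, then serially diluted in supplemented cation-adjusted Mueller Hinton broth. Each well received an equal volume of isolate suspension (~1 × 10^6 cfu mL-1). Final concentrations were 0.06–64 µg mL-1. Plates were incubated at 35 °C in ambient air for 18–24 h, and the MIC was read with a mirror reader.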

Experiment [2] concerns Staphylococcus aureus. As to the kind of experiment: Compound was evaluated for the antibacterial activity against Staphylococcus aureus WCUH 29. It is filed as functional. The method, boiled down:
as §1

The test system of experiment [3] is Staphylococcus aureus. As to the kind of experiment: Compound was evaluated for the antibacterial activity against Staphylococcus aureus oxford. It is filed as functional. The procedure, abridged: as §1
The subject of experiment [4] is Escherichia coli. As to the kind of experiment: Compound was evaluated for the antibacterial activity against Escherichia coli 120 AcrAB-. It is filed as functional. The procedure, abridged: as §1
A further experiment has as its system Moraxella catarrhalis. The experiment is described as follows: Compound was evaluated for the antibacterial activity against Moraxella catarrhalis 1502. It is filed as functional. The method, boiled down:
as §1

For the next experiment, the target named is T1, Isoleucine--tRNA ligase (Staphylococcus aureus, UniProt P41972).
T1 sequence (P41972 whole entry): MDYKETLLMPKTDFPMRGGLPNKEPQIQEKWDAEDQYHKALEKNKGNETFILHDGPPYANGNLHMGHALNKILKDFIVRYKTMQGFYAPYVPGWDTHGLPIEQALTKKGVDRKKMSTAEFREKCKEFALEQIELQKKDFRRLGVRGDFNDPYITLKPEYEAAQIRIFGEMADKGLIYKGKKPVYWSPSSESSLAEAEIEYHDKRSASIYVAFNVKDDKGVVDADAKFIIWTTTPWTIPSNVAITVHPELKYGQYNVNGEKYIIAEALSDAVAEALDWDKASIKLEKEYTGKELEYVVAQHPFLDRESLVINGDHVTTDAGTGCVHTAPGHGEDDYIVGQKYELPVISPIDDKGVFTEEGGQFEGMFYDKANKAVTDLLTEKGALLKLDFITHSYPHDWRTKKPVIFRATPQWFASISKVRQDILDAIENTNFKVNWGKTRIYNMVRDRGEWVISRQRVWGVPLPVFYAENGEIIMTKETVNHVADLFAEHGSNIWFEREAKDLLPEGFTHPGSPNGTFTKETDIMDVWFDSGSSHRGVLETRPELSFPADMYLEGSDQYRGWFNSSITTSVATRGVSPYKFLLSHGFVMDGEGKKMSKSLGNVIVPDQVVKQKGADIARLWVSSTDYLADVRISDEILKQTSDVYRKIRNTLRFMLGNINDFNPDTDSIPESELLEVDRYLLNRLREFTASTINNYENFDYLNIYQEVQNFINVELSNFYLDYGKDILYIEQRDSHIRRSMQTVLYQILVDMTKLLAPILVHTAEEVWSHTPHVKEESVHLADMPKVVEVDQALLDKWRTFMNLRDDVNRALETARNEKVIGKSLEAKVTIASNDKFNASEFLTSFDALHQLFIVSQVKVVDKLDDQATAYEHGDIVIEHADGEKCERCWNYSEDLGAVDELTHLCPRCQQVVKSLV
As to the kind of experiment: Compound was evaluated for its inhibitory activity against Isoleucyl-tRNA synthetase from staphylococcus aureus WCUH29.

Experiment [5] concerns Enterococcus faecalis. As to the kind of experiment: Compound was evaluated for the antibacterial activity against Enterococcus faecalis 7. It is filed as functional. The procedure, abridged: as §1
Experiment [6] relates to Escherichia coli. As to the kind of experiment: Compound was evaluated for the antibacterial activity against Escherichia coli 763 AcrABEFD. It is filed as functional. The procedure, abridged: as §1
Experiment [7] concerns Streptococcus pneumoniae. As to the kind of experiment: Compound was evaluated for the antibacterial activity against Streptococcus pneumoniae N1387. It is filed as functional. The procedure, abridged: as §1
Experiment [8] has as its system Streptococcus pneumoniae. As to the kind of experiment: Compound was evaluated for the antibacterial activity against Streptococcus pneumoniae 1629. It is filed as functional. The method, boiled down: as §1
Experiment [9] concerns the target T2, Isoleucyl-tRNA synthetase (Rattus norvegicus, UniProt O35880).
T2 sequence (O35880 whole entry): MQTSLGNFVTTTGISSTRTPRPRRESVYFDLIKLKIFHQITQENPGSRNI
As to the kind of experiment: Compound was evaluated for its inhibitory activity against Isoleucyl-tRNA synthetase from rat liver.

For experiment [10], the system named is Haemophilus influenzae. The experiment is described as follows: Compound was evaluated for the antibacterial activity against Haemophilus influenzae NEMC1. It is filed as functional. The procedure, abridged: as §1
Experiment [11] can be described thus: Compound was evaluated for its inhibitory activity against VRS (valyl tRNA synthetase) from staphylococcus aureus WCUH29.
Experiment [12] deals with Enterococcus faecalis. As to the kind of experiment: Compound was evaluated for the antibacterial activity against Enterococcus faecalis 1. It is filed as functional. The method, boiled down: as §1
The subject of experiment [13] is Streptococcus pneumoniae. The experiment is described as follows: Compound was evaluated for the antibacterial activity against Streptococcus pneumoniae ERY2. It is filed as functional. The method, boiled down:
as §1

Experiment [14] deals with Staphylococcus aureus. The experiment is described as follows: Compound (100 uM) was evaluated for its inhibitory activity against VRS (valyl tRNA synthetase) from staphylococcus aureus WCUH29.
Experiment [15] deals with Leucine--tRNA ligase (Staphylococcus aureus). The experiment is described as follows: Compound (100 uM) was evaluated for its inhibitory activity against Leucyl-tRNA synthetase from staphylococcus aureus WCUH29; no inhibition.
Experiment [16] has as its system Staphylococcus aureus. As to the kind of experiment: Compound (100 uM) was evaluated for its inhibitory activity against VRS (valyl tRNA synthetase) from staphylococcus aureus WCUH29; no inhibition.
Experiment [17] has as its target T3, Isoleucine--tRNA ligase (Staphylococcus aureus) (UniProt P41972).
T3 sequence (whole entry): T1 sequence (P41972 whole entry)
The experiment is described as follows: Compound (100 uM) was evaluated for its inhibitory activity against Isoleucyl-tRNA synthetase from staphylococcus aureus WCUH29.

For experiment [18], the target named is T4, Isoleucyl-tRNA synthetase (Rattus norvegicus) (UniProt O35880).
T4 sequence (whole entry): T2 sequence (O35880 whole entry)
As to the kind of experiment: Compound (100 uM) was evaluated for its inhibitory activity against Isoleucyl-tRNA synthetase from rat liver.

Experiment [19] concerns Leucine--tRNA ligase (Staphylococcus aureus). The experiment is described as follows: Compound (10 uM) was evaluated for its inhibitory activity against Leucyl-tRNA synthetase from staphylococcus aureus WCUH29; no inhibition.
For experiment [20], the system named is Staphylococcus aureus. As to the kind of experiment: Compound (10 uM) was evaluated for its inhibitory activity against VRS (valyl tRNA synthetase) from staphylococcus aureus WCUH29; no inhibition.
The subject of experiment [21] is Leucine--tRNA ligase (Staphylococcus aureus). The experiment is described as follows: Compound (100 uM) was evaluated for its inhibitory activity against Leucyl-tRNA synthetase from staphylococcus aureus WCUH29.

The IC50 is the concentration at which inhibition is half-maximal. For `CC(C)C[C@H](N)C(=O)NS(=O)(=O)CC(=O)N[C@]1(C(=O)O)[C@@H]2CN(C)C=C(C(N)=O)[C@@H]2C[C@@H]1O`, the MIC was 64 µg/mL (≈ 131 µM) in the experiment with Haemophilus influenzae [1]; more than 64 µg/mL against Staphylococcus aureus [2]; more than 64 µg/mL against Staphylococcus aureus [3]; more than 64 µg/mL against Escherichia coli [4]; more than 64 µg/mL against Moraxella catarrhalis; more than 64 µg/mL against Enterococcus faecalis [5]. For the same compound, the MIC was more than 64 µg/mL in the experiment on Escherichia coli [6]; 64 µg/mL (≈ 131 µM) in the experiment on Streptococcus pneumoniae [7]; 32 µg/mL (≈ 65.4 µM) with Streptococcus pneumoniae [8]; 64 µg/mL (≈ 131 µM) against Haemophilus influenzae [10]; more than 64 µg/mL in the experiment on Enterococcus faecalis [12]; 16 µg/mL (≈ 32.7 µM) against Streptococcus pneumoniae [13]. Further, the IC50 turned out to be 910 nM on Isoleucine--tRNA ligase, 68 nM in [9] and 290 nM in experiment [11].
A word on the inhibition: it is the drop in the measured response relative to a control, in per cent. Consider `CC[C@H](C)[C@H](N)C(=O)NS(=O)(=O)CC(=O)N[C@]1(C(=O)OC)[C@@H]2CN(C)C=C(C(N)=O)[C@@H]2C[C@@H]1O`, for which, in the experiment on Staphylococcus aureus [14], the inhibition came out at 40%. Besides, the IC50 is 60 nM at Isoleucine--tRNA ligase and 17 nM in [9].
Turning to `CC[C@H](C)CC(=O)NS(=O)(=O)CC(=O)N[C@@]1(C(=O)OCc2ccccc2)[C@@H](OC(=O)C[C@@H](C)CC)C[C@H]2C(C(N)=O)=CN(C)C[C@H]21`, in [15], the inhibition result was “inactive”. Moreover, the values for the inhibition (in the experiment with Staphylococcus aureus [16]; in experiment [17]; in [18]) were 6%, 19% and 20%, respectively.
As to `CC(C)[C@H](N)C(=O)NS(=O)(=O)CC(=O)N[C@]1(C(=O)O)[C@@H]2CN(C)C=C(C(N)=O)[C@@H]2C[C@@H]1O`, the IC50 stood at 37 nM on Isoleucine--tRNA ligase, 2.9 nM in experiment [9] and 30 nM in [11].
On to `CC[C@H](C)[C@H](N)C(=O)NS(=O)(=O)CC(=O)N[C@]1(C(=O)O)[C@@H]2CN(C)C=C(C(N)=O)[C@@H]2C[C@@H]1O`, for which the MIC with Haemophilus influenzae [1] is 64 µg/mL (≈ 131 µM); with Staphylococcus aureus [2], more than 64 µg/mL; in the experiment with Staphylococcus aureus [3], more than 64 µg/mL; against Escherichia coli [4] it was more than 64 µg/mL; with Moraxella catarrhalis, more than 64 µg/mL; in the experiment on Enterococcus faecalis [5] it was more than 64 µg/mL. For the same compound, the MIC against Escherichia coli [6] was more than 64 µg/mL; with Streptococcus pneumoniae [7], more than 64 µg/mL; with Streptococcus pneumoniae [8], more than 64 µg/mL; against Haemophilus influenzae [10], 64 µg/mL (≈ 131 µM); against Enterococcus faecalis [12], more than 64 µg/mL; in the experiment on Streptococcus pneumoniae [13], 64 µg/mL (≈ 131 µM). Also, the IC50 against Isoleucine--tRNA ligase worked out at 14 nM; in experiment [9], 4.2 nM; in [11], 126 nM.
In the case of `CC[C@H](C)CC(=O)NS(=O)(=O)CC(=O)N[C@@]1(C(=O)OC)[C@@H](OC(=O)C[C@@H](C)CC)C[C@H]2C(C(N)=O)=CN(C)C[C@H]21`, the inhibition entry (in experiment [15]; in the experiment on Staphylococcus aureus [16]) was “inactive” in each case. The inhibition in [17] came to 18%; in experiment [18], 9%.
For `CC[C@H](C)[C@H](NC(=O)OCc1ccccc1)C(=O)NS(=O)(=O)CC(=O)N[C@@]1(C(=O)OC)[C@@H](OC(=O)[C@@H](NC(=O)OCc2ccccc2)[C@@H](C)CC)C[C@H]2C(C(N)=O)=CN(C)C[C@H]21`, the inhibition result (in experiment [15]; in the experiment on Staphylococcus aureus [16]) was “inactive” throughout. For the same compound, in experiment [9], the IC50 was determined as 500 nM. The compound also showed an inhibition in [17] of 46%.
On to `CC[C@H](C)[C@H](N)C(=O)NS(=O)(=O)CC(=O)N[C@]1(C(=O)OCc2ccccc2)[C@@H]2CN(C)C=C(C(N)=O)[C@@H]2C[C@@H]1O`, for which the inhibition entry (in experiment [19]; in the experiment with Staphylococcus aureus [20]) was “inactive” throughout. The IC50 on Isoleucine--tRNA ligase was determined as 120 nM; in [9] it was 25 nM.
On to `CC[C@H](C)CC(=O)NS(=O)(=O)CC(=O)N[C@]1(C(=O)O)[C@@H]2CN(C)C=C(C(N)=O)[C@@H]2C[C@@H]1O`, for which the inhibition result with Staphylococcus aureus [16] was “inactive”. For the same compound, the IC50 at Isoleucine--tRNA ligase amounted to 3270 nM; in experiment [9], 22300 nM.
For the compound `CC[C@H](C)CC(=O)NS(=O)(=O)CC(=O)N[C@@]1(C(=O)O)[C@@H](OC(=O)C[C@@H](C)CC)C[C@H]2C(C(N)=O)=CN(C)C[C@H]21`, the inhibition with Staphylococcus aureus [14] was determined as 65%. Besides, the IC50 on Isoleucine--tRNA ligase is 14600 nM; in experiment [9] it was 6100 nM.
As for `CC[C@H](C)CC(=O)NS(=O)(=O)CC(=O)N[C@]1(C(=O)OC)[C@@H]2CN(C)C=C(C(N)=O)[C@@H]2C[C@@H]1O`, in the experiment with Staphylococcus aureus [16], the inhibition result was “inactive”. Besides, the inhibition in [21] was 13%; in [17], 23%; in experiment [18], 25%.
